Source: PubChem (several laboratories)
Compounds with a hit are over-represented: about 2.2% of the library has one in this group of screens.
BaF3 tox: counter-screen for JAK2V617F inhibitors: parental Ba/F3 viability inhibitors. AID 1486. actives 1.1% (n = 220,000). CellTiter-Glo ATP luminescence. inhibition, % at 5.6 µM;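 active means inhibition above a per-campaign cutoff, the mean inhibition of all tested compounds plus 3 SD, cut at about 27% in these data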;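 further: 0% = DMSO wells and 100% = JAK Inhibitor I control wells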
IEC-6 cytotox: counter-screen for KLF5 inhibitors: cytotoxicity in IEC-6 cells; IEC-6 cytotoxicity, luminescence viability; inhibition, % at 5 µM; actives 0.78% (n = 290,000); AID 1825;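 further: 0% = plate median of test compound wells and 100% = cytotoxic reference compound wells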
APP 5UTR inh: APP translation inhibition; SH-SY5Y APP 5'UTR-luciferase reporter, luminescence; inhibition, % at 2 µM; actives 0.82% (n = 190,000); AID 1285;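 active means inhibition above a set limit, derived from the sample mean plus 3 SD, cut at about 45% in these data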
MT stabilize HCS: microtubule stabilization, imaging screen; HeLa tubulin immunostaining HCS, 24 h; share of cells brighter than vehicle mean+2SD; % tubulin-high responders, % at 10 µM; actives 0.83% (n = 200,000); AID 2205;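 active means plate Z-score above 3 for both tubulin-high and condensed-nucleus cell shares, with cell loss under 80%, at 10 µM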;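 further: anti alpha tubulin signal scored within the nucleus-defined area of each cell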
Ba/F3 V617F tox: lowers viability of Ba/F3 cells expressing EpoR and JAK2V617F; ATP luminescence; inhibition, % at 5.6 µM; actives 1.1% (n = 220,000); AID 1446;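 active means inhibition above the campaign mean plus 3 SD over all tested compounds, cut at about 24% in these data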;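 further: cytokine-independent growth of Ba/F3 cells driven by EpoR plus mutant JAK2; 0% = DMSO-treated cells and 100% = JAK inhibitor I control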
bCat nuc transl: alters nuclear translocation of beta-catenin in HeLa cells; immunofluorescence imaging; nuclear translocation activity, % at 5 µM; AID 1665; actives 0.3% (n = 190,000);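 active means nuclear translocation activity above 50% at 5 µM, with a well cell count of 50 or more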;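 further: per-cell ratio of nuclear to cytoplasmic median beta-catenin stain intensity; plate controls were DMSO negative control for no effect and GSK-3 inhibitor IX positive control for full effect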
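Test system: human HeLa cells, endogenous beta-catenin. Times: 24 h compound exposure, 37°C. Measured by: beta-catenin immunofluorescence imaging with DAPI.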
IEC-6 cytotox cf: IEC-6 cytotoxicity, confirmation assay | shares compounds with IEC-6 cytotox | inhibition, % at 5 µM | actives 63% (n = 1,900) | IEC-6 rat intestinal epithelial viability, luminescence;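 further: 0% = vehicle and 100% = reference cytotoxic drug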
* hit, by the source's call; . = no result given. Unless noted, no stated cut-off is given here; in the data, active means inhibition above about 22%; inactive means the rest.

SMILES	BaF3 tox	IEC-6 cytotox	APP 5UTR inh	MT stabilize HCS	Ba/F3 V617F tox	bCat nuc transl	IEC-6 cytotox cf
CCN(CC)CCn1c2ccccc2c2nc3ccc([N+](=O)[O-])cc3cc21	76.5*	36.4*	.	.	77.7*	0.5	31.6*
CCOc1ccc(/C=N/OCC(=O)Nc2ccc(OCc3ccccc3)cc2)cc1OC	6.3	-4.3	9.1	2.5	0.3	-2.3	.
O=C(Nc1ccc(N2CCOCC2)cc1)c1ccc([N+](=O)[O-])o1	.	79.4*	.	.	.	.	25.4*
CCOc1ccc(-c2cc(N3C(=O)Nc4ccccc4N3O)n[nH]2)cc1	77.2*	70.2*	24.6	1.5	75.5*	-2.0	2.2
Cc1ccc(S(=O)(=O)Cc2ccc(C(=O)N3CCN(c4cccc(C)c4C)CC3)o2)cc1	.	77.2*	.	.	.	.	56.4*
COc1cc(C(=O)NNC(=O)C2CC=CCC2C(=O)O)cc(OC)c1OC (stereo not given)	44.4*	70.1*	64.8*	7.5	60.3*	-3.0	-3.2
Oc1ccccc1/C=N/Nc1nn[nH]n1	-2.2	-3.1	.	.	-1.6	1.3	.
O=C(Cc1n[nH]c(=O)c2ccccc12)OCC(=O)c1ccc2c(c1)OCCO2	82.2*	89.4*	94.6*	20.7*	83.5*	18.1	60.3*
Cc1ccc(CS(=O)(=O)c2ncc(Cl)c(C(=O)Nc3nnc(C(C)C)s3)n2)cc1	.	36.4*	.	.	.	.	18.0
C/C(=N\Nc1ncnc2sc(C)c(C)c12)c1ccccn1	.	90.9*	.	.	.	.	94.2*
Cc1ccc(/C=N/NC(=O)c2n[nH]c3c2CCCC3)cc1	93.0*	88.0*	.	.	93.1*	57.9*	82.7*
CCCN1CCN(S(=O)(=O)c2ccc3c(c2)NC(=O)C(C)C(=O)N3)CC1 (stereo not given)	.	11.0	.	.	.	.	.
CCOCCOC(=O)c1[nH]c2c(c1C)C(=O)CC(c1cc(OC)c(OC)c(OC)c1)C2 (stereo not given)	.	5.5	.	.	.	.	.
CCOc1ccccc1C1CC(=O)Nc2cc3c(cc21)OCCO3 (stereo not given)	78.2*	66.5*	13.7	14.3	80.2*	1.2	53.8*
CCC(=O)c1cn(CC(=O)Nc2cc(C)ccc2C)c2ccccc12	.	6.0	.	.	.	.	.
O=C(Nc1nc2ccc(S(=O)(=O)N3CCCC3)cc2s1)C1CCCCC1	78.9*	69.8*	76.9*	33.7*	81.5*	2.6	55.7*
COc1cc(C(=O)N/N=C/c2sccc2C)cc(OC)c1OC	84.5*	88.6*	91.9*	12.3*	80.4*	84.6*	65.1*
O=C(Nc1n[nH]c(=S)s1)c1ccc2ccccc2c1	.	-8.1	.	.	.	.	.
CCN1/C(=C2\SC(=S)N(Cc3ccccc3)C2=O)Sc2ccccc21	6.8	-0.8	27.6	8.8	0.5	0.5	.
CC1CCCN(S(=O)(=O)c2ccc(C(=O)Nc3nnc(-c4ccco4)o3)cc2)C1 (stereo not given)	.	25.0*	.	.	.	.	16.3
CC(C)(C)c1ccc(NC(=O)c2ccsc2)cc1	-1.9	13.5	.	.	4.2	-0.2	.
O=C(OCn1ncc(Br)c(Br)c1=O)c1ccccc1Cl	37.3*	23.2*	.	1.0	39.9*	-1.6	53.8*
Cc1cccc(CS(=O)(=O)c2ncc(Cl)c(C(=O)Nc3nnc(C(C)C)s3)n2)c1	.	60.4*	.	.	.	.	13.6
Cc1cc(-c2nnc3n2N=C(c2ccccc2Br)CS3)n[nH]1	19.0	-4.8	.	.	10.5	-0.6	.
CCCCCOC(=O)c1[nH]c2c(c1C)C(=O)CC(c1ccco1)C2 (stereo not given)	94.6*	93.9*	95.3*	9.9	94.7*	59.1*	79.3*
SMILES	BaF3 tox	IEC-6 cytotox	APP 5UTR inh	MT stabilize HCS	Ba/F3 V617F tox	bCat nuc transl	IEC-6 cytotox cf
Cc1nnc(NC(=O)c2nc(S(=O)(=O)Cc3ccccc3C)ncc2Cl)s1	.	68.9*	.	.	.	.	17.0
C[n+]1ccccc1/C=C1\Sc2ccccc2N1CCO	.	0.8	.	.	.	.	.
C/C(=N\NC(=O)c1n[nH]c2c1CCC2)c1cccs1	73.1*	81.3*	.	.	72.2*	-1.3	17.4
COc1cc(OC)c(NS(=O)(=O)c2ccc3c(c2)NC(=O)CO3)cc1Cl	.	-3.2	.	.	.	.	.
CCN(CC)S(=O)(=O)c1ccc(C(=O)OCCN2C(=O)c3cccc4c(N5CCOCC5)ccc(c34)C2=O)cc1	4.1	6.8	-8.4	3.5	-0.2	-1.4	.
CC(=O)Nc1ccc(S(=O)(=O)N2CCN=C2SCc2ccc([N+](=O)[O-])cc2)cc1	.	9.4	.	.	.	.	.
O=C(N/N=C(\c1ccccc1)c1cccnc1)c1cccc(F)c1	.	99.7*	.	.	.	.	79.5*
CC(=O)N1CCN(c2ccccc2NC(=O)COc2cc(C)cc(C)c2)CC1	.	-6.1	.	.	.	.	.
Cc1ccc(C(=O)Cn2c(C(=O)OCCO)cc3ccccc32)cc1	.	26.5*	.	.	.	.	9.5
Cc1ccc(S(=O)(=O)NCC(=O)N(CC(=O)NCC2CCCO2)Cc2ccccc2Cl)cc1 (stereo not given)	.	0.2	.	.	.	.	.
O=C(O)c1ccccc1Nc1cc(Cl)c2nonc2c1[N+](=O)[O-]	.	-4.3	.	.	.	.	.
CCN(c1ccccc1)S(=O)(=O)c1ccc(Oc2ccc(-n3ccnc3)cc2)nc1	20.2	30.3*	2.2	37.9	11.2	.	29.1*
CCN1CCN(c2ccc(NC(=O)c3ccc([N+](=O)[O-])o3)cc2Cl)CC1	48.4*	69.6*	93.6*	25.6	76.2*	2.2	45.5*
CCCOc1ccccc1C1CC(=O)NC2=C1C(=O)CCC2 (stereo not given)	27.8*	37.2*	21.4	55.2	18.1	96.7*	32.8*
Cc1ccc(C(=O)NCCc2nnc3ccc(NCc4ccc5c(c4)OCO5)nn23)cc1	.	6.1	.	.	.	.	.
CCN1/C(=C/c2ccc3cccc(C)c3[n+]2CC)Sc2ccccc21	89.2*	32.5*	31.2	7.1	97.8*	.	36.3*
O=C1/C(=C/c2cccnc2)CC/C1=C\c1cccnc1	1.1	-0.5	-13.8	2.8	-1.5	0.2	.
CC(=O)c1c(C)[nH]c(C(=O)N2CCc3ccccc32)c1C	2.4	-2.4	7.3	2.4	1.3	-2.3	.
CCC(=O)N1CCCN(S(=O)(=O)c2ccc(C)cc2)C1c1ccc(OC)cc1 (stereo not given)	.	2.4	.	.	.	.	.
Cc1ccc(C(=O)Nc2ccn(Cc3ccc(F)cc3)n2)o1	2.0	74.4*	-5.7	6.2	23.2	0.5	8.7
COc1cc(O)ccc1C(=O)CCc1ccc(O)cc1	.	-10.3	.	.	.	.	.
O=C1c2cccc3c([N+](=O)[O-])ccc(c23)C(=O)N1O	.	85.4*	.	.	.	.	11.4
Fc1ccc(NC(=S)Nc2nccs2)cc1	6.5	12.4	-71.0	3.3	1.8	-2.7	.
CCC(=O)N1CCN(c2ccc(NC(=O)c3ccc([N+](=O)[O-])o3)cc2Cl)CC1	60.0*	67.3*	92.5*	41.5	87.8*	4.4	63.3*
Cn1c(NC(=O)C[n+]2cc(-c3ccc(Cl)cc3)n3c2CCC3)cc(=O)n(C)c1=O	7.4	2.9	-0.5	2.3	1.4	-1.2	.
Cc1cc2c(NCCc3ccccc3)ncnc2s1	.	22.5*	.	.	.	.	22.4*
